A selection: hits, their analogues and other compounds. The true share with any hit is near 2.3%.
TRPC4 PAM – TRPC4 (mouse) allosteric potentiation. HEK293 TRPC4beta/mu-opioid, DAMGO EC20, Fluo-4 Ca2+ flux; stronger effect = higher value. B-score at 10 µM. Q9QUQ5. AID 2227. 310,000 compounds, 0.42% hits;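 active means B-score of calcium response area above 5 SD of library B-scores, with initial fluorescence ratio within 5 SD of library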
TRPC4 agonist – TRPC4 (mouse) channel activation | Q9QUQ5 | HEK293 TRPC4beta/mu-opioid, Fluo4 calcium fluorescence; stronger effect = higher value | B-score at 10 µM | 310,000 compounds, 0.49% hits;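 active means B-score above 5 SD of library B-scores, and initial fluorescence ratio not above library mean plus 5 SD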;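 further: positive B-score marks a calcium rise read as TRPC4 activation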
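Technique: kinetic Fluo4 calcium fluorescence; Test system: TRPC4beta and mu-opioid receptor HEK293 stable cells; Measure: B-scored integrated calcium fluorescence ratio; Benchmarks: low control buffer alone, high control maximal DAMGO; Schedule: 45 min room-temperature Fluo4 loading, 110 s read.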
TRPC6 activator – mouse TRPC6 channel activation. Q61143. HEK293-TRPC6 membrane potential dye fluorescence; stronger effect = higher value. B-score at 10 µM. 310,000 compounds, 0.13% hits;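 active means B-score of the integrated fluorescence ratio above library mean plus 3 SD, and starting fluorescence ratio within library mean plus 5 SD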;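 further: higher score means more depolarization so channel activation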
Target sequence (Q61143 whole entry, looked up): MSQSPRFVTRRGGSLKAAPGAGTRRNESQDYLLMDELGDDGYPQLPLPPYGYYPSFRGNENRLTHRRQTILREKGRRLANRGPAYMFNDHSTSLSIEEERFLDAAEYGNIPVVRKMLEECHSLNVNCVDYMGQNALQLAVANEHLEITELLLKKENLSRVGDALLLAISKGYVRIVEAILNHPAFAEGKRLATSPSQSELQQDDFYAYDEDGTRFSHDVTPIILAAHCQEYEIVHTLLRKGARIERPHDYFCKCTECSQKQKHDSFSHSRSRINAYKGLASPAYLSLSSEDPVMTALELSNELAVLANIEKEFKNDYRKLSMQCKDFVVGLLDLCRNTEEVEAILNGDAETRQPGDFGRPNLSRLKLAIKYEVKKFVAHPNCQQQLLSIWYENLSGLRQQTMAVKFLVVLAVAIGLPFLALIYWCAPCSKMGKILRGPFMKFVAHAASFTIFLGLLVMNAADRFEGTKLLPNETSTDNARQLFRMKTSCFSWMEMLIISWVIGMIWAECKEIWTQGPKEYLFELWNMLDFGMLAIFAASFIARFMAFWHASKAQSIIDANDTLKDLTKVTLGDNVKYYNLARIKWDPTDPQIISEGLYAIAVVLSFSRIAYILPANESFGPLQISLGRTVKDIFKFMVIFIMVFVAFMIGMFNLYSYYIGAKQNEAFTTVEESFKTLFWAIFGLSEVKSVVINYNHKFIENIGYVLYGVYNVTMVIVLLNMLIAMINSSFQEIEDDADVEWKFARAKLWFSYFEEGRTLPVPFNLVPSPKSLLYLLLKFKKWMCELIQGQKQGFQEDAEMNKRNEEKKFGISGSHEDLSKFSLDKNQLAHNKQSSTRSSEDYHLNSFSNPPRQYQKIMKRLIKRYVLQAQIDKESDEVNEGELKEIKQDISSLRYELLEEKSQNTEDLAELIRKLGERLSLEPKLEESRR
TRPC4 inh – inhibitors of mouse TRPC4 channel; Q9QUQ5; HEK293 TRPC4beta/mu-opioid, DAMGO-evoked Fluo4 calcium flux; stronger effect = lower value; B-score at 10 µM; 300,000 compounds, 0.39% hits;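 active means B-score over 3 SD under the library average, no early fluorescence shift, positive overall ratio signal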
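Assay system: HEK293 cells with stable TRPC4beta plus mu-opioid receptor expression; Probe or stimulus: DAMGO in two steps, submaximal then maximal; Dosing: single-point compound dosing; Measured by: Fluo4 calcium-dye fluorescence, kinetic read; Read-out basis: B score from integrated Fluo4 fluorescence ratio.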
TRPC6 inhibitor – blocks the mouse TRPC6 cation channel. 310,000 compounds, 1.1% hits. B-score at 10 µM. Q61143. HEK293-TRPC6, membrane potential dye, ACh-evoked depolarization; stronger effect = lower value;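 active means B-score under library mean minus 3 SD, initial fluorescence not abnormally high, positive integrated signal ratio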;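 further: B-score derived from integrated fluorescence ratio over the kinetic read; more negative B-score means stronger inhibition of depolarization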
TRPC4 sel inh 2 – second check of whether TRPC6 inhibitors also affect mouse TRPC4. shares compounds with TRPC6 inhibitor. HEK293 TRPC4/MOR, membrane potential dye fluorescence; channel activated by saturating DAMGO dose. inhibition, % at 10 µM. 920 compounds, 42% hits. AID 2776;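 active means compounds whose fluorescence signal differed from control wells by over 3 SD, either direction, in both duplicate plates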
TRPC4 spec – tests whether TRPC6 inhibitors also affect mouse TRPC4 | shares compounds with TRPC6 inhibitor | HEK293 TRPC4/mu-opioid, membrane potential fluorescence | activity change, negative = inhibition, % at 10 µM | 920 compounds, 61% hits;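 active means rise or fall in signal beyond 3 SD of buffer-only wells in both replicate plates, either sign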;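 further: integrated kinetic ratio of fluorescence range over baseline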
HEK293 MPD ctr 2-1 – second check of TRPC6 inhibitor effects in parental HEK293 cells; shares compounds with TRPC6 inhibitor; parental HEK293 membrane potential dye fluorescence; maximal acetylcholine challenge after compound addition; signal change vs control, % at 10 µM; 920 compounds, 31% hits; AID 2779;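 active means membrane potential signal moving either way by over 3 SD of the maximum-effect control, in both duplicate plates, meaning non-specific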
HEK293 MPD ctr-1 – counter-screen for TRPC6 inhibitors: effect in parental HEK293 cells. AID 2780. 920 compounds, 60% hits. membrane potential signal change, % at 10 µM. shares compounds with TRPC6 inhibitor. parental HEK293 membrane potential dye fluorescence;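 active means membrane potential signal shifting up or down by more than 3 SD of buffer-only wells, on both duplicate plates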
HEK293 MPD ctr-2 – counter-screen for TRPC6 modulators: effect in parental HEK293 cells; 2,400 compounds, 51% hits; membrane potential dye fluorescence; shares compounds with TRPC6 inhibitor; AID 488924; membrane potential signal change, % at 10 µM;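 active means membrane potential signal moves up or down beyond 5 SD from buffer-only wells, on both duplicate plates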
HEK293 MPD ctr 2-2 – second check of TRPC6 modulator effects in parental HEK293 cells. membrane potential dye fluorescence; after compound, maximal acetylcholine stimulation. inhibition, % at 10 µM. 2,400 compounds, 14% hits. shares compounds with TRPC6 inhibitor. AID 488926;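 active means membrane potential signal drops by more than 5 SD from the mean control signal, in both duplicate plates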
TRPC4/MOR mod – tests whether TRPC6 modulators also affect mouse TRPC4. shares compounds with TRPC6 inhibitor. HEK293 TRPC4/mu-opioid, membrane potential fluorescence. percent change from control (negative = decrease, positive = increase), % at 10 µM. 2,400 compounds, 69% hits. AID 488927;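 active means membrane potential signal moved up or down beyond 5 SD of buffer control wells, in both duplicate plates, actives on both sides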
TRPC4/MOR inh 2 – mouse TRPC4 off-target activity of TRPC6 modulators, second screen. shares compounds with TRPC6 inhibitor. HEK293 TRPC4/mu-opioid, membrane potential dye fluorescence; stimulated with maximal-effect DAMGO. inhibition, % at 10 µM. 2,400 compounds, 55% hits. AID 488928;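 active means drop in membrane potential signal beyond 5 SD of the control wells in both duplicate plates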;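 further: TRPC4 counter screen for TRPC6 hits run under conditions tuned for TRPC6 not TRPC4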
TRPC6 block conf – confirmation of mouse TRPC6 inhibitors. 3,300 compounds, 43% hits. HEK293-TRPC6, membrane potential dye, ACh-evoked depolarization. shares compounds with TRPC6 inhibitor. inhibition, % at 10 µM;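 active means fluorescence ratio falls more than 5 SD below the full-stimulation control mean, in both duplicate runs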;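 further: integrated fluorescence ratio of peak minus minimum over baseline after agonist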
TRPC6 act confirm – confirmation of mouse TRPC6 activators. 2,800 compounds, 11% hits. HEK293-TRPC6 membrane potential dye fluorescence, FDSS. AID 488961. activation, % at 10 µM. shares compounds with TRPC6 inhibitor;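 active means ratio signal rise beyond 5 SD above unstimulated control wells' mean, seen in both duplicate runs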
Numbers stand for hits; . = inactive; / = no result shown; + = active, no number.

SMILES	TRPC4 PAM	TRPC4 agonist	TRPC6 activator	TRPC4 inh	TRPC6 inhibitor	HEK293 MPD ctr-2	HEK293 MPD ctr 2-2	TRPC4/MOR mod	TRPC4/MOR inh 2	TRPC6 block conf	TRPC6 act confirm	others
O=C(c1ccccc1Cl)N1CCN(Cc2ccc3c(c2)OCO3)CC1	.	.	12.7	.	.	.	.	.	.	.	32.5%
Cc1ccc(C)c(N2CCN(C(=O)Cc3ccc(NC4=NC5CS(=O)(=O)CC5S4)cc3)CC2)c1 (configuration not stated)	.	.	.	.	.	/	/	/	/	/	/
COc1ccc(-c2c[n+](CC(=O)OC3CC(C)CCC3C(C)C)c3n2CCC3)cc1 (configuration not stated)	.	.	.	.	-6.1	162%	.	28%	.	55%	/
COc1ccc(/C=N/Nc2ccccn2)cc1OC	.	.	.	.	-5.8	-121%	.	-22%	36%	.	.
CCOC(CNC(=O)CN1C(=O)COc2ccc(S(=O)(=O)N3CCOCC3)cc21)OCC	.	.	.	.	-5.2	.	.	.	.	.	.
NCCNC[C@@H]1COC2(CCCCCCCCCCC2)O1	.	.	.	.	-6.92	/	/	/	/	61.8%	.	TRPC4 sel inh 2=33.0%;TRPC4 spec=1.8%;HEK293 MPD ctr 2-1=.;HEK293 MPD ctr-1=7.8%
O=C(O)c1ccc(NC(=O)c2ccccc2NC(=O)c2cccc(Br)c2)cc1	.	.	.	.	.	/	/	/	/	/	/
O=C1NC(=O)/C(=C\c2ccc(OCc3cccc([N+](=O)[O-])c3)cc2)N1	.	.	.	.	.	/	/	/	/	/	/
O=C(COc1ccc(C(=O)NCC2CCCO2)cc1)Nc1cccc(C(F)(F)F)c1 (configuration not stated)	.	.	.	.	.	/	/	/	/	/	/
CC(=O)Oc1c(/C=C(\C#N)C(N)=O)[nH]c2ccccc12	.	.	27	.	.	657%	.	170%	.	.	170%
Cc1cc(NCCNC2=CC(=O)CCC2)nc2ccccc12	.	.	.	.	-5.5	-168%	.	-27%	31%	.	.
CCc1ccc(OCC2NCCc3cc(OC)c(OC)cc32)cc1 (configuration not stated)	.	.	.	.	-5.82	.	.	.	45.5%	.	.
CCN(CC(=O)Nc1ccc(C)c(S(=O)(=O)N2CCOCC2)c1)Cc1ccccc1	.	.	.	.	.	/	/	/	/	/	/
O=C(c1cccc(C(F)(F)F)c1)N1CCN(C2CCCCC2)CC1	.	.	.	.	-5.6	.	.	11%	.	40%	/
COc1ccc(S(=O)(=O)NNC(=O)C2COc3ccccc3O2)cc1[N+](=O)[O-] (configuration not stated)	.	.	.	.	.	/	/	/	/	/	/
Cc1nnc(Cl)c2nn(-c3ccccc3)c(C)c12	.	.	.	.	.	/	/	/	/	/	/
CCCCn1c(-c2ccc([N+](=O)[O-])cc2)n[nH]c1=S	.	.	.	.	-14.8	/	/	/	/	84.6%	.	TRPC4 sel inh 2=.;TRPC4 spec=.;HEK293 MPD ctr 2-1=-17.5%;HEK293 MPD ctr-1=.
O=C(CSc1nnc2c(n1)[nH]c1ccccc12)NCc1ccccc1F	.	.	.	.	.	/	/	/	/	/	/
Brc1ccc(CN2CCN(Cc3c[nH]c4ccccc34)CC2)cc1	.	.	.	.	.	/	/	/	/	/	/
C/C(=N\N1CCN(C)CC1)c1ccc(OC(F)F)cc1	.	.	.	.	.	/	/	/	/	/	/
O=C(Nc1ccccc1C(=O)O)c1ccc(NC(=O)c2ccc(Br)o2)cc1	.	.	16.6	.	.	190.0%	.	27.0%	.	.	93.5%
CC1(C)Cc2c(cnn2-c2ccccc2)C(NC(=O)CCCn2cncn2)C1 (configuration not stated)	.	.	.	.	.	/	/	/	/	/	/
NS(=O)(=O)c1ccc(CCNCc2cc(Br)ccc2OCc2ccccc2F)cc1	.	.	.	.	-5.68	.	.	.	88.0%	56.0%	.
C#CCn1cc(Cl)cc(C(=O)Nc2ccccc2)c1=O	.	.	.	.	-7.09	/	/	/	/	.	.	TRPC4 sel inh 2=.;TRPC4 spec=.;HEK293 MPD ctr 2-1=.;HEK293 MPD ctr-1=.
Cc1cccc(-c2nc3c(s2)CCc2onc(-c4ccc(Br)cc4)c2-3)c1	.	.	.	.	.	/	/	/	/	/	/
SMILES	TRPC4 PAM	TRPC4 agonist	TRPC6 activator	TRPC4 inh	TRPC6 inhibitor	HEK293 MPD ctr-2	HEK293 MPD ctr 2-2	TRPC4/MOR mod	TRPC4/MOR inh 2	TRPC6 block conf	TRPC6 act confirm	others
CCCCCCN1C=CC(=C2C(=O)c3ccccc3C2=O)C=C1	.	.	.	.	.	/	/	/	/	/	/
O=C1/C(=C\c2cc([N+](=O)[O-])ccc2O)SC(=S)N1Cc1ccc(Cl)cc1	21	137	50.7	.	.	+	.	283.5%	.	.	177.5%
Cc1ccc(C(C(=O)NC2CCCCC2)N(C(=O)c2csnn2)C2CC2)cc1 (configuration not stated)	.	.	.	.	.	/	/	/	/	/	/
CS(=O)(=O)N(CC(=O)NCc1ccc(Cl)cc1)C1CCCCC1	.	.	.	.	.	/	/	/	/	/	/
N#CC1=C(N)Oc2cc(N)ccc2C1c1ccc(Cl)cc1 (configuration not stated)	.	.	12	.	.	.	.	.	.	.	.
Cc1ccccc1NC(=O)CN1CCC(C(=O)c2ccc3c(c2)OCCO3)CC1	.	.	.	.	-5.55	.	.	.	.	.	.
COc1ccc(-c2cc(C(=O)O)c3c(C)nn(-c4ccccn4)c3n2)cc1	.	.	.	.	.	/	/	/	/	/	/
Cc1c(CCOC(=O)C2C3CC4CC(C3)CC2C4)sc[n+]1CC(=O)c1ccc(Br)cc1 (configuration not stated)	.	.	.	.	.	/	/	/	/	/	/
Cc1ccc(S(=O)(=O)N2CCOCC2)cc1C(=O)NNC(=O)c1ccoc1C	.	.	.	.	.	/	/	/	/	/	/
Cc1ccc2nc(Cl)c(/C=N/Nc3nc(C)cc(C)n3)c(=O)n2c1	.	.	.	.	-8	.	.	-24%	.	.	.
Cc1cccc2cc3c(nc12)-c1ccccc1C3=O	.	.	.	.	.	/	/	/	/	/	/
COc1ccccc1Nc1nnc(SCC(=O)N2CCCC2)s1	.	.	.	.	.	/	/	/	/	/	/
S=c1[nH]nc(-c2n[nH]c3c2CCC3)n1/N=C/C=C/c1ccco1	.	.	.	.	.	/	/	/	/	/	/

Compound activity deposited in PubChem BioAssay by Johns Hopkins Ion Channel Center.
